Source: PubChem BioAssay (Broad Institute)
SR-BI uptake up: SR-BI HDL lipid transfer activation; CHO ldlA[mSR-BI] cells, DiI-HDL uptake fluorescence, 3 h; 100 = double the neutral-control signal; activation, % at 12.5 µM; 320,000 tested, 0.096% active;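 active = mean replicate activation of at least 60% and every replicate at or above 60%; inconclusive = mean or all-replicate condition met, but not both; inactive = mean below 60% and not all replicates reaching 60%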;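 also: 0% = median plate neutral-control signal and 100% = twice that signal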
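Assay system: CHO ldlA[mSR-BI] cells, LDL receptor-null, SR-BI overexpressing; medium: Ham's F12 with 0.5% BSA, HEPES 25 mM, pH 7.4; also added: DiI-HDL 10 µg/mL; timing: 3 h uptake period with compound, 37 °C; signal: DiI fluorescence, bottom read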
Ecoli rRNA inh: inhibits bacterial ribosomal RNA function over humanized ribosomes; E. coli WT GFP vs humanized-ribosome RFP mutants, fluorescence, 24 h; hits give low values; DMSO median 0, no signal -100; GFP signal change (wild-type ribosome), % (no concentration beside the values); 350,000 tested, 1.6% active; AID 720706;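 active = significant combined selectivity score with lowered wild-type GFP, culture density cut under 30%, mutant RFP and density less affected; inactive = any of these conditions unmet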
PvdQ acylase: blocks Pseudomonas aeruginosa PvdQ acylase activity; purified PvdQ acylase, fluorescence plate reader; inhibition, % at 10 µM; 340,000 tested, 0.063% active; AID 488965; in the data active = inhibition above about 30%, passing the limit was not always enough; inconclusive = no clear call, values can overlap the other calls;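 also: 0% = vehicle neutral wells and 100% = reference inhibitor wells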
dFosB act-1: mouse delta FosB homodimer activation; P13346; 340,000 tested, 0.99% active; activation, % at 25 µM; purified delta FosB, TAMRA-CDK5 oligo fluorescence polarization; percent of positive-control signal above neutral wells;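 active = mean activation above about 17%, with every replicate also reaching it, limit read from the data, passing the limit was not always enough; inconclusive = only one of the two conditions met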
Target sequence (P13346 whole entry, looked up): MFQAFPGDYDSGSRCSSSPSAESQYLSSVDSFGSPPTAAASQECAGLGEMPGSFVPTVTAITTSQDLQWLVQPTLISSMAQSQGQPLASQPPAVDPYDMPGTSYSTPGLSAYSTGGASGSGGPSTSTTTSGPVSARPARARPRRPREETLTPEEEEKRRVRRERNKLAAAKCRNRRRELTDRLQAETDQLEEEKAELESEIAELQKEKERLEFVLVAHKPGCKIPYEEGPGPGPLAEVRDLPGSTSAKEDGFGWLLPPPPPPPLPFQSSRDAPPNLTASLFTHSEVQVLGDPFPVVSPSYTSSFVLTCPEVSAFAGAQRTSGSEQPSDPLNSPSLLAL
SR-BI DiI inh: blocks mouse SR-BI lipid uptake from DiI-HDL; Q61009; ldlA[mSR-BI] CHO cells, DiI-HDL uptake fluorescence, 3 h; inhibition, % at 12.5 µM; 320,000 tested, 0.96% active; AID 488896;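 active = mean replicate inhibition of at least 70% and a set share of replicates each scoring 70 or more; inconclusive = meets just one of the two criteria; inactive = fails both criteria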;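 also: 0% = median of neutral control wells and 100% = median of positive control wells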
XiGFP reactiv: activators of X-chromosome reactivation in mouse fibroblasts; activation, % at 7.58 µM; AID 743238; 360,000 tested, 0.055% active; XiGFP mouse fibroblasts, % GFP-positive cells imaging, 3 d; cells co-treated with 5-aza-dC sensitizer; scaled so ellipticine positive control = 100%;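 active = mean normalized replicate activation at least 10% and every replicate at or above 10%; inconclusive = only one of the two criteria met; inactive = mean below 10% and not all replicates reach 10%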;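 also: 0% = median of on-plate neutral control wells and 100% = ellipticine 6 µM median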
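System: 68-5-11 XiGFP fibroblast line | Buffer or medium: DMEM containing 5-aza-dC | Compound: Single point | Times: Compounds 3 days, fix/stain 15 min at room temperature | Benchmarks: Positive control ellipticine, 6 µM final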
DiI quench: counter-screen for SR-BI lipid transfer inhibitors: DiI fluorescence quenchers | shares compounds with SR-BI DiI inh | AC50, µM (series often up to 35 µM), without a hit: at the top dose activity change, negative = quenching | AID 540326 | cell-free DiI-HDL fluorescence quenching, 30 min | 470 tested, 20% active;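 active = quenching, a falling signal, with AC50 below a set limit tied to the top valid dose, actives reach about 32 µM in these data; inconclusive = no clear call, values can overlap the other calls; inactive = rising signal, and the rest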
dFosB act-2: enhances mouse delta FosB homodimer binding to DNA; 2,400 tested, under 10 active; activation, % at 24.9 µM; shares compounds with dFosB act-1; purified delta FosB, TAMRA-CDK5 oligo fluorescence polarization; normalised: neutral wells 0, positive control 100;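 active = highest replicate activation at or above 34% and every replicate reaching that threshold; inconclusive = meets only one of the two criteria; inactive = meets neither criterion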;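 also: higher polarization means more probe DNA bound by delta FosB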
* = called active by the depositor; u = inconclusive; x = no result shown. Shown are actives, neighbours in structure and some others; about 2.6% of the full set was active somewhere.

SMILES	SR-BI uptake up	Ecoli rRNA inh	PvdQ acylase	dFosB act-1	SR-BI DiI inh	XiGFP reactiv	dFosB act-2	others
C/C(=N\Nc1nc(C)cc(-c2ccccc2)n1)c1ccc(O)cc1	-54	-1	-15	-4	54	0	x
COc1ccccc1CNC(=O)C1CCCN(c2cnccn2)C1 (stereo not given)	-5	17	-1	5	5	0	x
COc1ccc(Br)cc1/C=N/NC(=O)CNC(=O)c1cccnc1	-15	2	-17	-7	15	1	x
COc1ccc(C(=O)Cn2cnc3ccc(Cl)cc3c2=O)cc1F	-10	2	-14	26*	10	0	0
O=c1c(Cc2ccccc2)c(O)ccn1Cc1ccc2c(c1)OCO2	34	-16	0	37*	-34	0	6
Cc1nc2cc(N3CCCCC3)c(NC(=O)c3ccncc3)cc2c(=O)n1Cc1ccccc1	-19	x	-8	24*	19	x	6
O=C(C[C@@H]1C[C@@H]2c3cc(NC(=O)C4CCC4)ccc3O[C@@H]2[C@H](CO)O1)NCc1ccc2c(c1)OCO2	x	3	x	x	x	0	x
COC(=O)c1cn(C(=O)c2ccc(C)cc2)c2ccccc12	-29	-7	-6	-5	29	0	x
Cc1nn(Cc2ccc(Cl)cc2)c(C)c1NC(=O)c1cc(-c2ccc3c(c2)OCO3)on1	-27	x	-13	58*	27	x	7
COc1ccc(OC)c(/C=C2\SC(=S)N(NS(=O)(=O)c3ccccc3)C2=O)c1	-10	-16	-4	-6	10	0	x
CC(C)(C)c1ccc(/C=C/C(=O)c2ccc(NC3=NCCCS3)cc2)cc1	-19	-20	-16	31*	19	0	-2
CSc1sc(C#N)c2c1/C(=N\O)CCC2	2	3	-13	1	-2	0	x
CC(=O)N1c2ccc(S(=O)(=O)NCCC(=O)NCCc3ccc(Cl)cc3)cc2CC1C (stereo not given)	2	-13	-2	-11	-2	0	x
CCOC(=O)c1c(C)[nH]c(C(=O)OCC(=O)Nc2cc(C)c(Cl)cc2OC)c1C	-23	x	-14	45*	23	x	1
O=C(Nc1ccccc1)c1ccc(-c2ccc([N+](=O)[O-])cc2)o1	x	-11	0	1	x	0	x
COc1cc(/C=N/NC(=O)c2cc(C3CC3)[nH]n2)cc(OC)c1OC	-26	-7	-4	20*	26	0	-1
COc1ccc(C(=O)Nc2ccccc2C(=O)O)cc1Cl	32	-37	-5	-11	-32	1	x
O=C(Cn1cnc2sc3c(c2c1=O)CCCC3)NCC(=O)Nc1ccc(F)cc1F	7	4	-15	36*	-7	0	0
COc1ccc2nc(N3C(=O)C(O)=C(C(=O)c4ccco4)C3c3ccc(C)o3)sc2c1 (stereo not given)	-5	-5	12	0	5	-1	x
Cc1ccc(C)c(NC(=S)NC(NC(=O)Cc2cccc3ccccc23)C(Cl)(Cl)Cl)c1 (stereo not given)	-44	x	-10	28*	44	x	3
CC(=O)Nc1ccc(OCc2cnc(Cl)s2)cc1	0	0	-1	-2	0	0	x
CN(C)C(CNC(=O)c1ccc([N+](=O)[O-])cc1Cl)c1ccco1 (stereo not given)	5	1	-8	-1	-5	0	x
CN(C(=O)COC(=O)c1c2c(nc3ccccc13)/C(=C/c1cccc([N+](=O)[O-])c1)CCC2)C1CCS(=O)(=O)C1 (stereo not given)	-54	x	-3	17*	54	0	-2	DiI quench=-7%
COc1ccc(/C=N/Nc2nc(Nc3ccccc3)nc(N3CCCC3)n2)cc1	-62	13	-7	47*	62	0	1
O=C(COC(=O)/C=C/c1cccc(Br)c1)NCc1cccs1	15	-1	1	46*	-15	0	3
SMILES	SR-BI uptake up	Ecoli rRNA inh	PvdQ acylase	dFosB act-1	SR-BI DiI inh	XiGFP reactiv	dFosB act-2	others
COc1ccc(C(=O)Nc2ccc(Oc3nc(C)nc4sc(-c5ccccc5)cc34)cc2)cc1OC	-64	x	-2	34*	64	0	-1
CS(=O)(=O)N(CC(=O)N/N=C/c1cc2c(cc1Br)OCO2)c1ccccc1Br	-30	x	6	27*	30	x	7
COc1ccc(Cl)cc1C(=O)NNC(=O)c1cc2ccccc2o1	-16	16	-16	35*	16	0	1
C[C@@H]1CN([C@@H](C)CO)C(=O)Cc2cc(NS(=O)(=O)c3ccccc3)ccc2O[C@H]1CN(C)Cc1ccc(C(=O)Nc2ccccc2N)cc1	x	-6	x	x	x	-1	x
CCS(=O)(=O)N1CCC(C(=O)NC2CCCCCCC2)CC1	13	x	0	0	-13	x	x
O=C(NC1CCCC1)c1ccc2c(c1)N(Cc1ccccc1)CCS2	-10	2	5	-11	10	0	x
CCN(c1ccc(NC(=O)c2ccc(N3CCCC3=O)cc2)cc1)C(C)C	-33	8	-11	7	33	0	x
COC(=O)COc1ccc2oc(=O)cc(-c3cc4cccc(OC)c4o3)c2c1	37	8	-10	52*	-37	0	1
O=C(COc1ccccc1[N+](=O)[O-])Nc1ccc(NC(=O)c2cc3ccccc3o2)cc1	-42	4	-10	54*	42	0	3
COCC#Cc1ccc([C@@H]2[C@H]3CN(C(=O)COC)CCCCN3[C@H]2CO)cc1	x	4	x	x	x	0	x
COc1cc(OC)c(/C=C2\SC(=O)N(CC(=O)Nc3ccccc3F)C2=O)c(OC)c1	-53	3	-4	23*	53	0	0
COc1ccc(C2=NN(C(=O)CN3CCCCC3)C(c3ccc(C)cc3)C2)cc1 (stereo not given)	-15	-20	-17	0	15	0	x
C[C@H]1CN([C@@H](C)CO)S(=O)(=O)c2ccc(Br)cc2O[C@@H]1CN(C)Cc1ccccn1	x	-7	x	x	x	-1	x
CNS(=O)(=O)c1cccc(C(=O)NCC(c2cccs2)N(C)C)c1 (stereo not given)	28	x	-6	-2	-28	x	x
